Measured values pooled from the literature.
pIC50: −log10 of the molar value. Values after ≈ are worked out from the molar mass of the structure shown.

CNC(=O)O[C@@H](C)/C=C\C(=O)N[C@H]1CC[C@@H](C/C=C(C)/C=C/[C@@H]2C[C@]3(CO3)CC(C)(C)O2)CC1
pIC50 (JeKo-1; cell growth or viability, ATP luminescence; 72 h): 7.59

CCCCCCCCCCCc1c([N+](=O)[O-])oc2ccc3ccccc3c12
MIC90 (Mycolicibacterium smegmatis; microbial growth, resazurin; MC^2155): > 32 µg/mL

COc1ccc2c(c1)/C(=N/NC(=O)c1cc3ccccc3[nH]1)C(=O)N2Cc1ccccc1
inhibition (ZR75; cell growth or viability; 30 µM): 93.8%

O=C(Nc1ncc(CC2CCCCC2)s1)C12CC3CC(CC(C3)C1)C2
MIC (Histoplasma capsulatum; microbial growth): > 20 µM

CCC1(c2ccc(N)cc2)CCC(=O)NC1=O (stereo not drawn)
pIC50 (Hep3B; cell growth or viability, CCK-8; 48 h): < 4.30

O=C(CCC1CCCCC1)Nc1ncc(Cc2ccc(F)cc2)s1
MIC (Histoplasma capsulatum; microbial growth): > 20 µM

O=C(O)CCCc1ccc(N(CCCl)CCCl)cc1
pIC50 (Hep3B; cell growth or viability, CCK-8; 48 h): 4.53

O=C(N/N=C1\C(=O)N(Cc2ccccc2)c2ccc(Br)cc21)c1cc2ccccc2[nH]1
pIC50 (ZR75; cell growth or viability): 6.15

CCCCc1c([N+](=O)[O-])oc2ccc3ccccc3c12
MIC90 (Mycolicibacterium smegmatis; microbial growth, resazurin; MC^2155): 16 µg/mL (≈ 59.4 µM)

O=C(CCC1CCCCC1)Nc1ncc(Cc2ccc3ccccc3c2)s1
MIC (Histoplasma capsulatum; microbial growth): > 20 µM

CCc1c([N+](=O)[O-])oc2ccc3ccccc3c12
MIC90 (Mycolicibacterium smegmatis; microbial growth, resazurin; MC^2155): 8 µg/mL (≈ 33.2 µM)

O=C(N/N=C1\C(=O)N(Cc2ccc(Cl)cc2)c2ccccc21)c1cc2ccccc2[nH]1
pIC50 (ZR75; cell growth or viability): 5.89

O=C(CCC1CCCCC1)Nc1ncc(Cc2cccc(F)c2)s1
MIC (Histoplasma capsulatum; microbial growth): 2.5 µM (≈ 0.866 µg/mL)

COc1ccc2c(ccc3oc([N+](=O)[O-])cc32)c1
MIC90 (Mycolicibacterium smegmatis; microbial growth, resazurin; MC^2155): 2 µg/mL (≈ 8.22 µM)

N#Cc1ccc(CN2C(=O)/C(=N\NC(=O)c3cc4ccccc4[nH]3)c3ccccc32)cc1
inhibition (ZR75; cell growth or viability; 30 µM): 75.4%

CCCc1cc(=O)n2nc(NCc3c(F)cc(Cl)cc3F)c(C#N)c2[nH]1
pIC50 (NCI-H2110; cell growth or viability, ATP luminescence; 72 h): < 4.30

O=C(N/N=C1\C(=O)N(Cc2ccccc2)c2ccc(Cl)cc21)c1cc2ccccc2[nH]1
inhibition (ZR75; cell growth or viability; 30 µM): 83.8%

O=C(Nc1ncc(Cc2ccc3ccccc3c2)s1)c1ccccc1
MIC (Histoplasma capsulatum; microbial growth): > 20 µM

O=[N+]([O-])c1cc2c(ccc3c4cc([N+](=O)[O-])oc4ccc23)o1
MIC90 (Mycolicibacterium smegmatis; microbial growth, resazurin; MC^2155): > 32 µg/mL

O=C(CCC1CCCCC1)Nc1ncc(Cc2cccc(C(F)(F)F)c2)s1
MIC (Histoplasma capsulatum; microbial growth): > 20 µM

Cc1ccc(CN2C(=O)/C(=N\NC(=O)c3cc4ccccc4[nH]3)c3ccccc32)cc1
pIC50 (ZR75; cell growth or viability): 5.89

N#Cc1ccc2c(ccc3oc([N+](=O)[O-])cc32)c1
MIC90 (Mycolicibacterium smegmatis; microbial growth, resazurin; MC^2155): > 32 µg/mL

O=C(CC1CCCCC1)Nc1ncc(-c2ccccc2)s1
MIC (Histoplasma capsulatum; microbial growth): > 20 µM

O=C(N/N=C1\C(=O)N(Cc2ccccc2)c2ccc(F)cc21)c1cc2ccccc2[nH]1
inhibition (ZR75; cell growth or viability; 30 µM): 77.5%

O=C(O)C(Cl)Cl
pIC50 (PSN1; cell growth or viability, MTT; 72 h): < 4.30

O=C(N/N=C1\C(=O)N(Cc2ccccc2)c2ccccc21)c1cc2ccccc2[nH]1
pIC50 (ZR75; cell growth or viability): 5.95

COC(=O)c1ccc2c(ccc3oc([N+](=O)[O-])cc32)c1
MIC90 (Mycolicibacterium smegmatis; microbial growth, resazurin; MC^2155): > 32 µg/mL

O=C(Nc1ncc(Cc2ccccc2)s1)N1CCCCC1
MIC (Histoplasma capsulatum; microbial growth): > 20 µM

Nc1c([N+](=O)[O-])oc2ccc3ccccc3c12
MIC90 (Mycolicibacterium smegmatis; microbial growth, resazurin; MC^2155): > 32 µg/mL

C=CCc1cc(OC)c2c(c1)OCO2
pIC50 (COR-L23; cell growth or viability, SRB): < 3.28
